The results in this text go back to ChEMBL document CHEMBL4513216, “Probing the Open Global Health Chemical Diversity Library for Multistage-Active Starting Points for Next-Generation Antimalarials” (ACS Infect Dis, 2020).

Molecules are shown by their SMILES.

This data set can be described thus: Toxicity liver stage against HepG2, at 10uM. Conditions: human, HepG2-A16-CD81EGFP cells; read-out: INHIBITION
The data set is classed as cell-based. Also noted: test concentration 10 uM, cell line HepG2-A16-CD81EGFP. Summed up:
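Uninfected HepG2-A16-CD81EGFP cells, 3 × 10^3 per well, 1536-well, plated on prespotted compound at 10 μM final, parasite-free screening media added to match infected plates; puromycin 10 μM positive, DMSO 0.5% negative; run in parallel with 48 h PbLuc assay at 37 °C, 5% CO2; viability by CellTiter-Glo luminescence, normalized to controls.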
On to `CN1CC=C(c2noc(CCC(=O)N3CCc4ccccc4C3)n2)CC1`, for which the cytotoxicity at 10 µM stood at 6.97%. In the case of `CC(C)n1ccc2c(NC(=O)c3n[nH]c4c3CCC4)cccc21` it was 7.64%; in that of `COc1ccc(CC(C)(O)CNC(=O)Cc2ccc(F)cc2)cc1` (stereo unspecified), 3.91%; in that of `O=C(Nc1cnc(N2CCOCC2)nc1)c1ccc(C(F)(F)F)cc1`, 9.94%. As to `Cc1ccc(S(=O)(=O)N2CCC(Oc3ccccn3)CC2)c(C)c1`, the cytotoxicity at 10 µM worked out at 26.3%. As for `CCN(C)C(=O)c1cnc(-c2noc3cc(N4CCCCC4)ccc23)s1`, the figure is 48.6%; as for `CCOCC1c2c(ncn2C(C)C)CCN1C(=O)C1CC1` (stereo unspecified), 10.5%.

For the compound `Cc1ccc(C(=O)N2C[C@@H]3CN(c4ncccn4)C[C@@H]3C2)cn1`, the cytotoxicity at 10 µM was 6.86%. Take `Cc1c(C)n(Cc2ccncc2)c2nc3c(c(N)c12)CCCCCC3`: the cytotoxicity at 10 µM was found to be 9.18%. In the case of `COc1ccc(NC2CCc3c2[nH]c(=O)n(C2CCCCC2)c3=O)cc1` (stereo unspecified) it was 2%. Regarding `CCn1cc(CNC(=O)c2nn(CC)cc2Br)cn1`, the cytotoxicity at 10 µM was 47.1%.

As for `CCCc1nc(N2CCCCCC2)c2c(n1)c(C)nn2CC`, the cytotoxicity at 10 µM is 39.4%.

Turning to `c1cnc(N2CCC(c3csc(Nc4cnccn4)n3)CC2)nc1`, the cytotoxicity at 10 µM was determined as 34%. As for `Cc1nn(C)cc1C1=NS(=O)(=O)N(C)C(C(=O)Nc2ccc(Cl)cc2)=C1`, the figure is 7.9%; as for `Fc1cccc(Nc2nc(N3CCCC3)nc3c2CNCC3)c1`, -18%. Regarding `NCC(=O)N1CCC(c2cccc(Oc3ccccc3)n2)CC1`, the cytotoxicity at 10 µM is 9.43%.

Take `Nc1cc(CCC2CN(Cc3ccc4cc[nH]c4c3)CCO2)ccn1` (stereo unspecified): the cytotoxicity at 10 µM was -10.6%.

Turning to `Cc1ccc(S(=O)(=O)N2C[C@H]3C[C@H](NC(=O)c4ccnn4C)[C@H]3C2)cc1`, the cytotoxicity at 10 µM turned out to be 85.2%. For `CCN(CC)c1ncc(Cl)c(C(=O)NC2CCc3nccn3C2)n1` (stereo unspecified), the cytotoxicity at 10 µM was -49.5%. In the case of `NS(=O)(=O)c1ccc(NCc2ccccc2)cc1C(F)(F)F` it was 3.85%.

With `Fc1ccc(CNCc2cc(Br)c3c(c2)OCO3)cc1`, the cytotoxicity at 10 µM was determined as 0.658%. In the case of `COc1ccc(CNCCC(=O)N2CCc3sccc3C2)cc1O` it was 4.48%. In the case of `CN(Cc1ccccc1F)Cc1cc2c(cc1Br)OCCO2` it was -139%; in that of `CCc1cnc(COc2ccc(OC3CCCCNC3=O)cc2)o1` (stereo unspecified), 0.318%.

As to `CC(C)(C)n1ncc(NCCc2ccccc2C(F)(F)F)c(Cl)c1=O`, the cytotoxicity at 10 µM was 57%. In the case of `CC(C)c1nnc(NC(=O)Cc2csc(-c3nnc[nH]3)n2)s1` it was -47.2%; in that of `CNC(=O)CCOC(=O)c1cccc(-n2cccn2)c1`, -39.6%; in that of `CCc1nc(CN2CCN(C(=O)c3cc(C)nn3C)CC2)cs1`, 3.83%. As for `COc1ccnc(N2CCCN(c3nc(C4CC4)ns3)CC2)n1`, the figure is 0.142%; as for `O=C(NC1CCC(N2C(=O)CCC2=O)CC1)c1c[nH]c2ccccc12` (stereo unspecified), -2.06%; as for `Cc1ncc(C(=O)NCCNc2ncnc3sccc23)s1`, 27.6%. In the case of `CCCC(=O)N(C)c1cccc2ncccc12` it was 3.94%; in that of `O=S(=O)(c1ccc(Cl)cc1)N1CCN(CCCn2ccnc2)CC1`, -6.18%; in that of `Cc1cccc(OCC(O)CN2CCN(c3nccs3)CC2)c1` (stereo unspecified), 16.5%.

Turning to `Cc1cnn(CC2CN(CCCS(=O)(=O)N(C)C)CCO2)c1` (stereo unspecified), the cytotoxicity at 10 µM was -2.71%.

As for `Cc1[nH]ncc1CCCNC(=O)Nc1ccc(F)cc1`, the cytotoxicity at 10 µM is 3.91%. In the case of `CCSc1cc(C(=O)NCc2ccc(C(=O)NC)cc2)ccn1` it was 32.6%.

Take `O=c1[nH]ncc(NCCOc2ccc3c(c2)CCC3)c1Cl`: the cytotoxicity at 10 µM amounted to 34.5%. As for `Clc1cc(CN2CCCC(Cn3cncn3)C2)c2ncccc2c1` (stereo unspecified), the figure is 6.64%; as for `Cc1ccc(-c2n[nH]cc2CNCCn2cccn2)o1`, -11.2%; as for `Fc1ccc(-c2n[nH]cc2CNCCn2cccn2)cc1`, 8.1%. `Cc1nc(C)n(CC2CCCN2CC(=O)NCCC2=CCCCC2)n1` (stereo unspecified): the cytotoxicity at 10 µM is -0.527%. For `O=C(c1cc(F)cc2[nH]cnc12)N1CCCCC1Cn1cccn1` (stereo unspecified), the cytotoxicity at 10 µM turned out to be 16.5%. In the case of `O=S(=O)(N1CCOCC1)N1CCc2sccc2C1` it was -92.3%; in that of `CCNC(=O)N1CCC(NC(=O)NCCc2cccc(C)c2)C1` (stereo unspecified), -42.2%.

Regarding `CCCNC(=O)c1cccc(CNCc2csc(C(C)(C)C)n2)c1`, the cytotoxicity at 10 µM came out at 12.3%.

As to `c1ccc(N2CCCC2)c(NCc2ccncc2)c1`, the cytotoxicity at 10 µM was -0.289%. `CCN1CCN(c2ccc(C(=O)NCCOC)cc2F)CC1`: the cytotoxicity at 10 µM worked out at 1.12%. As to `COCC(O)CNc1ccc(C#N)cc1C(F)(F)F` (stereo unspecified), the cytotoxicity at 10 µM is 13.3%. As for `CN1CCN(C2CCN(c3cnc4ccccc4n3)CC2)C1=O`, the figure is 27.4%; as for `Cc1nnc2n1CCN(CC(O)CN1CCC(C)CC1)C2` (stereo unspecified), 2.78%. As for `O=C1C(N2CC[C@@H](O)C2)CCCN1Cc1cccc(C(F)(F)F)c1` (stereo partly specified), the figure is 1.22%. In the case of `CCc1ccc(CNC(=O)c2ccc(N3CCOC3=O)cc2)s1` it was 22.5%; in that of `Cc1ccc(OCC(O)CN(C)CC(=O)Nc2cc(C)on2)c(C)c1` (stereo unspecified), -17.3%; in that of `O=C(NCc1nnc2n1CCC2)N1CCC2(CCCCC2)CC1`, 11%. Turning to `COCC(=O)N1CCC2(CC1)CN(CC1CC1)c1ccc(F)cc12`, the cytotoxicity at 10 µM is -103%. Take `CC(=O)NCC(=O)N1CCN(Cc2ccncc2)c2ncccc2C1`: the cytotoxicity at 10 µM is -90.3%. Consider `Cc1cccc(CN2CC[C@H]3C[C@@H](C)O[C@@H]3C2)n1`, for which the cytotoxicity at 10 µM is -65.5%. In the case of `O=C(c1cccs1)N1C[C@H]2CCC[C@@]2(COCC2CCOCC2)C1` it was -68.9%; in that of `CC[C@@H](C)[C@@H](N)C(=O)Nc1cccc(-c2cnc(N(C)C)nc2)c1`, -4.78%; in that of `COc1ccc(C(=O)C2CCCN(Cc3cccc(F)c3)C2)c(OC)c1` (stereo unspecified), 6.4%. For the compound `COc1ccc2c(c1)OCC(Cc1ccc(N)nc1C)C2` (stereo unspecified), the cytotoxicity at 10 µM worked out at 21.8%.

In the case of `COC(=O)N1CCC2(CC1)N=C(CCC(C)C)NC2=O`, the cytotoxicity at 10 µM was -2.77%. In the case of `N[C@@H]1c2ccccc2C2(CCN(c3ccc(C(F)(F)F)cn3)CC2)[C@H]1O` it was -5.78%. As for `CC(C)c1noc(CN(Cc2cccnc2)C2CN3CCC2CC3)n1` (stereo unspecified), the figure is 17.2%; as for `FC(F)(F)c1ccccc1CCC1CCCN(Cc2cscn2)C1` (stereo unspecified), 2.28%; as for `COCc1noc(-c2ccc(N3CCC[C@H]3CO)nc2)n1`, -8.26%. As for `COc1ccnc(CNc2nc(C)nc3ccsc23)c1`, the figure is 40.5%; as for `C[C@@H](O)[C@H](NC(=O)c1csc2nc(-c3ccccc3F)cn12)C(N)=O`, 2.37%. Regarding `Cc1noc(-c2ccc(N3CCC(C(=O)N4CCCC4)CC3)nc2)n1`, the cytotoxicity at 10 µM is 6.5%. In the case of `COc1ccnc(CN2CCCC(CCc3ccccc3)C2)c1OC` (stereo unspecified) it was 0.979%; in that of `O=C(c1n[nH]cc1Cl)N1CCOC(Cc2cccc(C(F)(F)F)c2)C1` (stereo unspecified), 4.19%. As for `CN(Cc1ccn[nH]1)Cc1c[nH]nc1-c1ccc(F)cc1`, the figure is -6.41%. In the case of `Cc1cnc(C)c(N2CCC(c3nnc(CN(C)C)n3C3CC3)CC2)n1` it was -0.918%; in that of `O=C(NCc1cnn2cccnc12)c1cccc(CC2CCNCC2)c1`, -44.5%; in that of `Cn1ncc(NC(=O)Cn2cc(-c3ccc(F)cn3)cn2)n1`, 7.16%. In the case of `Cc1cc(N(C)Cc2cc(C(C)(C)C)n[nH]2)nc(-c2cccnc2)n1`, the cytotoxicity at 10 µM was 19.9%. Regarding `O=C(CCn1cc(Cl)cn1)N1CCC2(CC1)[C@H](O)C[C@@H]2OCCO`, the cytotoxicity at 10 µM was determined as 19.6%. As for `CCN(CC)C(CNCc1ccc(O)cc1)c1ccco1` (stereo unspecified), the figure is 1.29%. As for `Cc1ccc(CN2CCN(c3nc4c(s3)c(C)nn4C)C(C)C2=O)cc1` (stereo unspecified), the figure is 76.5%; as for `COCCCNC(=O)Cc1nc(-c2ccncc2)n[nH]1`, -9.72%. As for `CCC(C)c1ccc(NC(=O)C2CCN(C(=O)N(C)C)CC2)cc1` (stereo unspecified), the figure is -7.29%; as for `Cc1cnc(C)c(N2CCN(CCCc3ccncc3)CC2)n1`, -15.4%; as for `COc1cccc2c1OCC(NCCc1cnn(-c3ccccc3)c1)C2` (stereo unspecified), -0.6%.

As for `O=C1CC2(CCN(CCCF)CC2)CN1Cc1cc(F)cc(F)c1`, the cytotoxicity at 10 µM amounted to 16.3%.

On to `Cn1ncc2c(NCCOc3ccc(F)cc3)nc(C3CCCC3)nc21`, for which the cytotoxicity at 10 µM is 6.1%. Turning to `CCc1cccc(N2CCC(NC(=O)c3cc[nH]n3)CC2)c1`, the cytotoxicity at 10 µM stood at 3.08%.

As for `c1ccc(OCCNC2=NCCCN2)cc1`, the cytotoxicity at 10 µM is -2.34%. As for `CN(C)c1ccc(CNC2=NCCCN2)cc1`, the figure is -39.9%. As for `Cc1cccc(CN2CCc3c(COCC(=O)N(C)C)nn(C)c3C2)n1`, the figure is -120%. In the case of `Cn1ccnc1NC[C@@H]1CCC[C@@H]2CN(CC3CC3)C[C@@H]21` it was 16%; in that of `c1ccc(N2CCOC3(CCCN(c4ncccn4)C3)C2)nc1` (stereo unspecified), -103%; in that of `O=C(c1ccsc1)N1C[C@@H]2CCN(c3cccnc3)C[C@@H]2C1`, -69.3%. With `O=S1(=O)c2ccccc2C2(CCN(Cc3cccnc3)C2)N1CC1CC1` (stereo unspecified), the cytotoxicity at 10 µM is -68.7%. As for `O=C(c1ccco1)N1CCC2(CCCN(c3ncccn3)C2)C1` (stereo unspecified), the figure is -105%.

Take `O=C1CCCC2=Nc3nonc3NC(c3cc(Cl)ccc3F)C12` (stereo unspecified): the cytotoxicity at 10 µM was 35.5%.
